# Assay outcomes as filed in PubChem.
# KCNQ1 block: inhibitors of human KCNQ1 potassium channel; CHO-K1 KCNQ1, FluxOR thallium flux fluorescence; stronger effect = higher value; B-score at 10 µM; 310,000 tested, 1.3% active; AID 2642;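 active means compounds whose thallium flux B-score, printed positive for inhibition, exceeds three library SD while starting fluorescence stays within three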;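 further: channel opened by potassium depolarization with thallium stimulus after 20 min compound exposure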
# Kir21 block: inhibitors of mouse Kir2.1 inward-rectifier potassium channel; P35561; HEK293-Kir2.1, FluxOR thallium flux fluorescence; stronger effect = lower value; B-score at 10 µM; 310,000 tested, 0.85% active; AID 1672;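 active means fluorescence ratio B-score at or below minus 3 SD of library scores, with starting-brightness B-score within 2 SD, cut at about -4.2 in these data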;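 further: channel flux triggered by added potassium and thallium sulfate stimulus; B-score of peak minus minimum fluorescence over baseline after thallium stimulus; more negative B-score means stronger Kir2.1 block with less thallium influx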
# hERG rescue: hERG (human) protection from proarrhythmic block; Q12809; CHO-hERG, FluxOR thallium flux, dofetilide IC70 present; activation (rescue from dofetilide block), less the hit threshold, % at 10 µM; 310,000 tested, 0.51% active; AID 1511;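 active means activation above the mean of controls blocked by dofetilide plus 5 SD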;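 further: thallium influx through hERG after potassium depolarization seen as dye fluorescence rise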
# Target sequence (Q12809 whole entry, looked up): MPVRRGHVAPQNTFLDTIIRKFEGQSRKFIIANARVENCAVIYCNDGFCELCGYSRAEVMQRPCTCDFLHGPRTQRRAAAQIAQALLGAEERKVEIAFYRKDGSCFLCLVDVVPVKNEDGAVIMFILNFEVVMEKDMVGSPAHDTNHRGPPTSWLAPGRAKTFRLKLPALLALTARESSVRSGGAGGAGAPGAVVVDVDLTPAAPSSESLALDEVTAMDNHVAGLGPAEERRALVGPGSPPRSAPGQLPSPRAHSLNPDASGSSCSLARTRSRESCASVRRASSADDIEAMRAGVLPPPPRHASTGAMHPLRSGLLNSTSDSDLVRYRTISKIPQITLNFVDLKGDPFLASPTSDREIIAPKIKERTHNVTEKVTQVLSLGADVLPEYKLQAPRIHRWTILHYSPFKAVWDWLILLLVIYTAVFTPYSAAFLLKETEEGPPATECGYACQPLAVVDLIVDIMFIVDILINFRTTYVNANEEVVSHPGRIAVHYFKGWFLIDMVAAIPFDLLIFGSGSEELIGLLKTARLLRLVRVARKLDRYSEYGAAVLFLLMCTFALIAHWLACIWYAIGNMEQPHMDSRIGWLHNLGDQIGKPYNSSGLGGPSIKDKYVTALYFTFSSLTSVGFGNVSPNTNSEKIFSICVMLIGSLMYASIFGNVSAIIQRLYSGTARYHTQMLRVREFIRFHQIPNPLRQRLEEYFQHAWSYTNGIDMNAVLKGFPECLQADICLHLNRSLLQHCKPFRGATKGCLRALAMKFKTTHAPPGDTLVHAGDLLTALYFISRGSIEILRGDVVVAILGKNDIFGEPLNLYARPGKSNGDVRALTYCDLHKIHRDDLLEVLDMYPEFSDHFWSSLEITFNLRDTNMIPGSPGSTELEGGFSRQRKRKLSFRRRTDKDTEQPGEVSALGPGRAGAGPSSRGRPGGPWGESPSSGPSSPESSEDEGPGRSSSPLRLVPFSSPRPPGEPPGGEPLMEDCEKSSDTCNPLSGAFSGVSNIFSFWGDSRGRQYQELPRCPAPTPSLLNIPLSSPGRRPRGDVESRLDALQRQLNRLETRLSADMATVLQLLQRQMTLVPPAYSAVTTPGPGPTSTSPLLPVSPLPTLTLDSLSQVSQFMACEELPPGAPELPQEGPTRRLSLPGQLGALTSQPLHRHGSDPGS
# KCNK3 block: human KCNK3 channel inhibition, primary screen; O14649; CHO-KCNK3 thallium flux, FluxOR fluorescence; stronger effect = lower value; B-score at 10 µM; 340,000 tested, 0.84% active;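 active means B-score under library mean minus 4 SD, starting fluorescence ratio at most library mean plus 5 SD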;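 further: more negative B-score means stronger inhibition of thallium flux through KCNK3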
# KCNK9 inh: inhibitors of human KCNK9 two-pore domain potassium channel; AID 488922; B-score at 10 µM; HEK293 KCNK9, FluxOR thallium flux fluorescence; stronger effect = lower value; Q9NPC2; 310,000 tested, 1.2% active;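 active means ratio B-score over 3 SD below the library mean, with starting fluorescence within 5 SD of its mean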;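 further: negative B-score means less thallium flux so channel inhibition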
# KCNQ1 pot: potentiates or activates the human KCNQ1 potassium channel; P51787; CHO-K1 KCNQ1, thallium flux FluxOR fluorescence; stronger effect = higher value; B-score at 10 µM; 310,000 tested, 0.35% active;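 active means fluorescence ratio B-score, a plate-corrected score, at least three library SD, with initial intensity B-score within 5 SD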
#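 Test system: CHO-K1 cells stably expressing KCNQ1 / Medium: assay buffer / Also added: depolarizing K+/Tl+ stimulus, K2SO4 and Tl2SO4 each 12.5 mM in 5x stock / Incubation: 90 min dye loading and 20 min compound exposure, both at room temperature / Signal: thallium influx via FluxOR fluorescence, kinetic imaging / Evaluation: B score of baseline-normalized fluorescence ratio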
# An asterisk follows results filed as active; i = inactive; / = no result given. An excerpt weighted towards active compounds, which were near 3.7% of everything screened.
SMILES,KCNQ1 block,Kir21 block,hERG rescue,KCNK3 block,KCNK9 inh,KCNQ1 pot
COC(=O)c1ccc(NC(=O)CSc2nnc(-c3cccnc3)o2)cc1,i,2.09,-7.1,i,i,i
COc1ccc2nc(NC(=S)NC(=O)c3ccco3)sc2c1,i,-0.16,31.3*,i,i,25*
Cc1cccc(N2CCN(Cc3nc(CC4CC4)no3)CC2)n1,i,1.57,-10.4,i,i,i
Cc1cc(C)cc(C(=O)NC(CC(N)=O)c2ccc(N3CCCCCC3)c([N+](=O)[O-])c2)c1 (stereo not given),7*,1.36,-9.2,i,i,i
O=C(NCc1ccccn1)Nc1ccccc1C(F)(F)F,i,0.95,-13.4,i,i,i
COc1ccc(C(=O)NNC(=O)c2ccc(S(=O)(=O)N3CC(C)OC(C)C3)cc2)cc1 (stereo not given),7*,1.25,-6.7,i,i,i
O=C(NCCN1CCOCC1)c1cccc(S(=O)(=O)N2CCCCCC2)c1,i,-0.46,7.2*,i,i,i
Cc1ccc(COn2c(-c3ccc(Cl)cc3)nc3ccc([N+](=O)[O-])cc32)cc1,i,0.21,-6.5,i,i,i
Cc1ccccc1C(=O)NNC(=O)CSc1nc2ccccc2c(=O)[nH]1,i,-0.2,-9.1,i,i,i
Cc1ccccc1-c1cc(C(=O)Nc2sc(C(=O)OC(C)C)c(C)c2C#N)c2ccccc2n1,10*,-1.21,-7.0,i,i,i
Oc1cccc(NC(=S)Nc2cccnc2)c1,i,-0.04,-4.1,i,i,i
O=C(Nc1ccccc1Cl)C1C2CCC3C(CCC21)C3(Cl)Cl (stereo not given),i,0.24,-2.6,i,i,i
CCN(c1cccc(C)c1)S(=O)(=O)c1ccc2c(c1)NC(=O)CCS2,i,0.77,-7.3,i,i,i
CCOC(=O)c1ccc(NC(=S)NNC(=O)c2cc(-c3cccnc3)nc3ccccc23)cc1,10*,-0.18,-22.2,i,i,i
CN(c1ccc(C(=O)COC(=O)C2CC2)cc1)S(C)(=O)=O,/,/,/,i,/,/
O=C(Nc1ccccc1Oc1ccccc1)c1ccccc1F,i,-0.44,-11.8,i,i,i
CCCN1C(=O)/C(=C/c2ccco2)SC1=Nc1ccc(OC)cc1,i,-2.02,-5.0,i,i,i
O=C(Nc1ccccn1)c1ccc(Cl)c(S(=O)(=O)N2CCOCC2)c1,i,0.23,3.7,i,i,i
CCC(C)(C)NC(=O)C(c1ccc(OC)cc1)N(C(=O)CCC(=O)Nc1cc(C)on1)c1cccc(F)c1 (stereo not given),i,-0.64,-4.4,i,i,i
COc1ccc(Cn2c(=O)oc3ccc(C)cc32)cc1OC,i,-4.23*,-22.4,i,i,i
CCOc1ccc(CCNC(=O)c2nccnc2C(=O)O)cc1OCC,i,-0.63,-3.2,i,i,i
Cc1noc(C)c1CSc1nc2ccccc2n1CCc1ccccc1,i,-7.24*,-14.6,i,i,i
O=C(NCCc1ccccc1)C(=O)NCC1CCNCC1,i,0.27,4.6*,/,i,i
O=[N+]([O-])c1ccc2nc(-c3ccc(Cl)cc3)n(OCc3ccccc3)c2c1,6*,0.19,-3.8,i,i,i
CCOC(=O)N1CCN(c2ncnc3scc(-c4ccc(Cl)cc4)c23)CC1,i,0.9,-4.2,i,i,i
SMILES,KCNQ1 block,Kir21 block,hERG rescue,KCNK3 block,KCNK9 inh,KCNQ1 pot
COc1ccc(CCNCC2C(Oc3ccc(Cl)cc3)C(=O)N2c2ccccc2C)cc1OC (stereo not given),i,0.44,-12.5,i,-6.82*,i
O=C(c1ccc([N+](=O)[O-])cc1)N1CCC(Cc2ccccc2)CC1,i,0.13,-10.1,i,-7.42*,i
CCCNC(=O)c1onc(CSc2ccccc2)c1C(=O)NCCC,i,0.29,-11.1,i,i,i
CCOc1cc(CNCCO)cc(Br)c1OCc1cccs1,i,-12.6*,-8.7,i,i,i
c1csc(-c2nc3c4ccccc4c4ccccc4c3[nH]2)c1,i,-0.01,-6.3,-10*,i,i
Cc1cc(C)cc(NC(=S)N(Cc2ccc(Br)cc2)Cc2ccc(C(=O)O)cc2)c1,i,2.18,-31.3,i,-7.36*,i
O=C(Nc1ccncc1)C1CCN(S(=O)(=O)c2c(Cl)cccc2Cl)CC1,i,1.26,-13.6,i,-6.99*,i
COc1ccc(Cl)cc1NS(=O)(=O)c1ccc(OC)c(OC)c1,i,-8.16*,-17.3,i,i,i
COC(=O)c1sc(NC(=S)NC(=O)c2ccc(F)cc2)nc1C,i,-1.3,-3.7,/,i,i
CN(CC(=O)N1CCOCC1)S(=O)(=O)c1ccc2ccccc2c1,i,0.08,-7.7,i,i,i
CC(C)Cc1ccc(C(C)CC2=CCC(CN(C)C)C2=O)cc1 (stereo not given),/,/,/,i,/,/
O=C(/C=C/c1cccc(Cl)c1)N1CCC(Cc2ccccc2)CC1,8*,-0.15,-9.5,i,i,i
O=S(=O)(c1ccc(SCc2ccc(Br)cc2)nc1)N1CCCCC1,/,/,/,-10*,/,/
O=CC1=C(c2ccccc2)Oc2ccccc2O1,6*,-7.61*,-8.9,i,i,i
C1=CC2=NC34CCCCC3CC3=C(CCCC3)N4C2=CC1=NC1CCCCC1 (stereo not given),7*,0.06,-17.2,i,i,i
Cc1cccc(NC(=O)c2cccc(NS(=O)(=O)c3ccc(Cl)cc3)c2)c1,10*,-0.2,-17.7,i,i,i
COC(=O)C(Cc1ccc(O)cc1)NC(=O)CCOc1ccc(OC)cc1 (stereo not given),i,0,-2.2,i,i,i
Cn1c(-c2ccc3c(c2)OCO3)cnc1NCc1cccc(O)c1,i,0.33,-14.1,i,i,i
O=C(c1ccc2c(c1)OCO2)C1CCCN(C(=O)NCc2ccccc2)C1 (stereo not given),i,0,-3.9,i,i,i
Cc1cccc(OCCNC(=O)c2ccc(Oc3ccc(C(F)(F)F)cc3[N+](=O)[O-])cc2)c1,6*,-0.06,-16.5,-9.46*,i,i
CCc1cc(OCCCCNCc2ccccc2)ccc1Cl,i,-11*,-20.2,i,i,i
CCCCc1c(C)[nH]c(C(=O)OCC)c1C,i,0.01,5.3*,i,i,i
